In brackets after ≈: the same amount, converted by molar mass.

The values that follow come from ChEMBL document CHEMBL3739379, “Anti-Candida activity and cytotoxicity of a large library of new N-substituted-1,3-thiazolidin-4-one derivatives” (Eur J Med Chem, 2016).

Series [1] in a line: Cytotoxicity against human Hep2 cells assessed as cell survival after 24 hrs by trypan blue exclusion method. Type of series: cell-based, HEp-2. Put shortly:
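Hep2 cells grown in DMEM with 10% FBS and 1% streptomycin-penicillin at 37 °C, 5% CO2, used at 60-70% confluency. Seeded at 1 x 10^5/mL and exposed 24 h to five concentrations (0.05-100 µg/mL), DMSO ≤0.5%. Controls: medium alone, DMSO, 1 mM nitroprusside. Cells scraped, recovered 30 min, stained 1:1 with 0.4% Trypan blue, counted by two operators. Means of ≥3 independent experiments.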

A further series has as its system Candida tropicalis. Briefly: Antifungal activity against Candida tropicalis clinical isolate after 24 hrs by sabouraud dextrose broth based microdilution method. The series is classed as functional. Put shortly: (§1)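 Clinical isolates identified by conventional methods and subcultured for purity. Broth microdilution per NCCLS in Sabouraud dextrose broth; compounds dissolved in DMSO and serially diluted; inoculum 10^3/mL. Controls: fungi without compound, medium only. Incubated 24 h at 37 °C. MIC is the lowest concentration with complete growth inhibition by unaided eye. Values are geometric means over isolates per species.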
Background: Dilution methods test growth across graded concentrations, often in twofold steps.

Another series concerns Klebsiella oxytoca. Briefly: Antibacterial activity against Klebsiella oxytoca after 18 to 22 hrs by broth microdilution method. Type of series: functional. Put shortly:
(§2)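 Broth microdilution per NCCLS in Mueller-Hinton II broth; isolates subcultured for purity. Compounds dissolved in DMSO, serial dilutions 256 to 0.5 µg/mL; inoculum 10^5/mL. Controls: organism without compound, medium only. Incubation 18 to 22 h at 35 °C. MIC is the lowest concentration giving complete growth inhibition, read by unaided eye.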

Another series relates to Staphylococcus aureus. Description: Antibacterial activity against Staphylococcus aureus after 18 to 22 hrs by broth microdilution method. The series is classed as functional. The gist of the method:
as §2

The subject of another series is Enterococcus faecalis. Description: Antibacterial activity against […] faecalis after 18 to 22 hrs by broth microdilution method. The series is classed as functional. The gist of the method: as §2
For the next series, the system named is Staphylococcus warneri. Briefly: Antibacterial activity against Staphylococcus warneri after 18 to 22 hrs by broth microdilution method. Type of series: functional. Put shortly:
as §2

Series [2] in a line: Cytotoxicity against human Hep2 cells assessed as cell survival at 0.5 ug/ml after 24 hrs by trypan blue exclusion test (reference value: 87 to 94%). The series is classed as cell-based, HEp-2. To be noted: read-out: Survival.
In a further series the test system is [Candida] sake. Description: Antifungal activity against Candida sake clinical isolate after 24 hrs by sabouraud dextrose broth based microdilution method. Type of series: functional. To be noted: Fermentozyma sake. Put shortly: as §1
In series [3] the test system is Staphylococcus haemolyticus. Briefly: Antibacterial activity against Staphylococcus haemolyticus after 18 to 22 hrs by broth microdilution method. Type of series: functional. Put shortly: as §2
Series [4] is described as follows: Cytotoxicity against human Hep2 cells assessed as cell survival at 50 ug/ml after 24 hrs by trypan blue exclusion test (reference value: 87 to 94%). The settings on record: read-out: Survival. Type of series: cell-based, HEp-2.
The subject of a further series is Pichia kudriavzevii. Briefly: Antifungal activity against Candida krusei clinical isolate after 24 hrs by sabouraud dextrose broth based microdilution method. The series is classed as functional. The gist of the method: as §1
In another series the test system is Escherichia coli. Description: Antibacterial activity against Escherichia coli at after 18 to 22 hrs by broth microdilution method. The series is classed as functional. The gist of the method:
as §2

Series [5] is described as follows: Selectivity index, ratio of CC50 for human Hep2 cells to MIC for Candida glabrata. On the set-up: species or system HEp-2. Put shortly:
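Ratio of CC50 from the 24 h Trypan blue assay on Hep2 cells to the MIC against C. glabrata from the 24 h, 37 °C Sabouraud broth microdilution.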

Series [6] is described as follows: Cytotoxicity against human Hep2 cells assessed as cell survival at 0.05 ug/ml after 24 hrs by trypan blue exclusion test (reference value: 87 to 94%). Type of series: cell-based, HEp-2. To be noted: read-out: Survival.
The test system of the next series is Proteus mirabilis. Description: Antibacterial activity against Proteus mirabilis after 18 to 22 hrs by broth microdilution method. The series is classed as functional. Put shortly: as §2
In another series the test system is Candida parapsilosis. Briefly: Antifungal activity against Candida parapsilosis clinical isolate after 24 hrs by sabouraud dextrose broth based microdilution method. The series is classed as functional. The settings on record: Lodderomyces parapsilosis. The gist of the method:
as §1

A short description of series [7]: Cytotoxicity against human Hep2 cells assessed as cell survival at 100 ug/ml after 24 hrs by trypan blue exclusion test (reference value: 87 to 94%). The settings on record: read-out: Survival. The series is classed as cell-based, HEp-2.
The test system of the next series is Enterobacter sp. Description: Antibacterial activity against Enterobacter sp. after 18 to 22 hrs by broth microdilution method. The series is classed as functional. Put shortly: as §2
Series [8] is described as follows: Cytotoxicity against human Hep2 cells assessed as cell survival at 5 ug/ml after 24 hrs by trypan blue exclusion test (reference value: 87 to 94%). The series is classed as cell-based, HEp-2. To be noted: read-out: Survival.
The next series has as its system Nakaseomyces glabratus. Description: Antifungal activity against Candida glabrata clinical isolate after 24 hrs by sabouraud dextrose broth based microdilution method. Type of series: functional. The gist of the method: as §1
The subject of the next series is Candida albicans. Description: Antifungal activity against Candida albicans clinical isolate after 24 hrs by sabouraud dextrose broth based microdilution method. Type of series: functional. Put shortly: as §1

For orientation: CC50 means the concentration giving 50% cytotoxicity. A word on the MIC: it is the smallest concentration in the dilution series that meets the test's criterion for growth inhibition. As to `C/C(CC(C)C)=N\N=C1/SCC(=O)N1CN1C(=O)c2ccccc2C1=O`, the CC50 at 24 h in series [1] was 99 µg/mL (≈ 266 µM). Further, the MIC is 64 µg/mL (≈ 172 µM) against Candida tropicalis; over 256 µg/mL against Klebsiella oxytoca; over 256 µg/mL with Staphylococcus aureus; over 256 µg/mL against Enterococcus faecalis; over 256 µg/mL with Staphylococcus warneri; 2 µg/mL (≈ 5.37 µM) in [Candida] sake. Further, the MIC is over 256 µg/mL in [3]; 2 µg/mL (≈ 5.37 µM) with Pichia kudriavzevii; over 256 µg/mL against Escherichia coli; over 256 µg/mL against Proteus mirabilis; 2 µg/mL (≈ 5.37 µM) against Candida parapsilosis; over 256 µg/mL in the series on Enterobacter sp.. For the same compound, the values for the MIC in the series with Nakaseomyces glabratus and against Candida albicans were 1 µg/mL (≈ 2.68 µM) and 2 µg/mL (≈ 5.37 µM), respectively. Also, in series [2], the viability at 24 h, 0.5 ug/ml worked out at 92.8%. In series [4], the viability at 24 h, 50 ug/ml was found to be 79%. Moreover, the “Selectivity Index” value in [5] came to 99. Further, the viability at 24 h, 0.05 ug/ml in [6] was determined as 94%. In series [7], the viability at 24 h, 100 ug/ml was found to be 47%. For the same compound, the viability at 24 h, 5 ug/ml in series [8] came out at 90%.
